Laboratory results reported in ChEMBL document CHEMBL3576820, “Discovery of benzimidazole oxazolidinediones as novel and selective nonsteroidal mineralocorticoid receptor antagonists” (ACS Med Chem Lett, 2015).
The source made the active and inactive calls. The calls are words filed in the database; no cut-off is given here.

Tests used:
Glucocorticoid receptor = molecular target: T1, Glucocorticoid receptor (Homo sapiens, UniProt P04150); experiment: Antagonist activity at human glucocorticoid receptor expressed in CHOK1 cells assessed as inhibition of dexamethasone-induced protein interaction with steroid receptor co-activator peptide after overnight incubation by beta-galactosidase reporter gene assay; assay type: cell-based, CHO-K1
T1 sequence (P04150 whole entry): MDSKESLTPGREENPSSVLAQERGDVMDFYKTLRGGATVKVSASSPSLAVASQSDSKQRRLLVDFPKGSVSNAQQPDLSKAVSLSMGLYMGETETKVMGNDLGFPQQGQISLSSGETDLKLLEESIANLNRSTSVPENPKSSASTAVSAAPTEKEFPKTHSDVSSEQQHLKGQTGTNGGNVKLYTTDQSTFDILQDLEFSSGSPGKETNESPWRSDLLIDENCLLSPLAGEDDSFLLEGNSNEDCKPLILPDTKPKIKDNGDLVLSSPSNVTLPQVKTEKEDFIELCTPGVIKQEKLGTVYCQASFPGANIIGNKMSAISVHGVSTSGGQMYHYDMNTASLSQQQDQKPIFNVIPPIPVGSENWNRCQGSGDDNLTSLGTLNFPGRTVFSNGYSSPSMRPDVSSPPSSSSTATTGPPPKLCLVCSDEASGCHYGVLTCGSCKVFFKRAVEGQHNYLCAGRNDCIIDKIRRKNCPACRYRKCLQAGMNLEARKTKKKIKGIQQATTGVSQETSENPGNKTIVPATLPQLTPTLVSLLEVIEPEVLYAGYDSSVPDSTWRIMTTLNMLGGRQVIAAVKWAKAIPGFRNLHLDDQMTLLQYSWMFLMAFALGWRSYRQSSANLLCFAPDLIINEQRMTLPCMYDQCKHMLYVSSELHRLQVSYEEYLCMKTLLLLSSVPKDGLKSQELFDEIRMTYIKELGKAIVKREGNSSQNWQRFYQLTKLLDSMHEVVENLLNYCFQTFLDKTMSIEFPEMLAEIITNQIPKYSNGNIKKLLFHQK

[1] = Oral bioavailability in Wistar han rat at 2 mg/kg; assay type: ADME, organism-based; settings: in vivo
Summary of the method: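 Wistar Han rats. IV dose 1 mg/kg in DMSO/PEG200/water (10:60:30), n=2. Oral dose 2 mg/kg in imwitor/tween (1:1) by gavage, n=3. Values are averages. Derived: F%, plasma clearance, Vdss, terminal half-life and oral AUC normalized to dose.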

Progesterone receptor = molecular target: T2, Progesterone receptor (Homo sapiens, UniProt P06401); experiment: Antagonist activity at human progesterone receptor beta expressed in human U2OS cells assessed as inhibition of D(-)-norgestrel-induced protein interaction with steroid receptor co-activator peptide after overnight incubation by beta-galactosidase reporter gene assay; assay type: cell-based
T2 sequence (P06401 whole entry): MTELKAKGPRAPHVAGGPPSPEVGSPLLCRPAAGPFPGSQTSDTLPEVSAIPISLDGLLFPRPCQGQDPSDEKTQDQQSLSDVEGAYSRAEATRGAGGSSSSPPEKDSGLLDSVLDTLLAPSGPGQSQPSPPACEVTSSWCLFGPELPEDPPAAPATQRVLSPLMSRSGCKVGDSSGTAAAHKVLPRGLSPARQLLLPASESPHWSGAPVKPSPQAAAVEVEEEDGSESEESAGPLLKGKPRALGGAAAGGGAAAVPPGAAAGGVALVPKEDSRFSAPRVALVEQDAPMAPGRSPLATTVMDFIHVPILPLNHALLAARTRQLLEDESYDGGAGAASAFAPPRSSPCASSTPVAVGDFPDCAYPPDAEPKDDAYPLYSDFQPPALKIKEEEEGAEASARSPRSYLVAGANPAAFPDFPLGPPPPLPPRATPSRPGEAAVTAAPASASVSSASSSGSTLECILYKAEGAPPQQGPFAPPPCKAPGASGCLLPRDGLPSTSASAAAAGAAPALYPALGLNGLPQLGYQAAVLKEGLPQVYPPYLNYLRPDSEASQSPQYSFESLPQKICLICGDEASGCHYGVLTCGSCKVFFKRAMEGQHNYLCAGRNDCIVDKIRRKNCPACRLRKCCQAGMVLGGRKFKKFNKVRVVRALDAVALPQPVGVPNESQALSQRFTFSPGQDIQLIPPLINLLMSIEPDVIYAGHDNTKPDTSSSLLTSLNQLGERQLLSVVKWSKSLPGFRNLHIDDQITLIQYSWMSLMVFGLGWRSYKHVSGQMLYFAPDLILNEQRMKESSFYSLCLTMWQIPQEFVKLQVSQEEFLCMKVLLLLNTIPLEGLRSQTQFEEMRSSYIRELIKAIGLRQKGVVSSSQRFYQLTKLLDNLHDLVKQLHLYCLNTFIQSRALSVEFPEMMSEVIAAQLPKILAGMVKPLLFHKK

[2] = molecular target: T3, Estrogen receptor (Homo sapiens) (UniProt P03372); experiment: Agonist activity at human estrogen receptor alpha by cell-based assay
T3 sequence (whole entry): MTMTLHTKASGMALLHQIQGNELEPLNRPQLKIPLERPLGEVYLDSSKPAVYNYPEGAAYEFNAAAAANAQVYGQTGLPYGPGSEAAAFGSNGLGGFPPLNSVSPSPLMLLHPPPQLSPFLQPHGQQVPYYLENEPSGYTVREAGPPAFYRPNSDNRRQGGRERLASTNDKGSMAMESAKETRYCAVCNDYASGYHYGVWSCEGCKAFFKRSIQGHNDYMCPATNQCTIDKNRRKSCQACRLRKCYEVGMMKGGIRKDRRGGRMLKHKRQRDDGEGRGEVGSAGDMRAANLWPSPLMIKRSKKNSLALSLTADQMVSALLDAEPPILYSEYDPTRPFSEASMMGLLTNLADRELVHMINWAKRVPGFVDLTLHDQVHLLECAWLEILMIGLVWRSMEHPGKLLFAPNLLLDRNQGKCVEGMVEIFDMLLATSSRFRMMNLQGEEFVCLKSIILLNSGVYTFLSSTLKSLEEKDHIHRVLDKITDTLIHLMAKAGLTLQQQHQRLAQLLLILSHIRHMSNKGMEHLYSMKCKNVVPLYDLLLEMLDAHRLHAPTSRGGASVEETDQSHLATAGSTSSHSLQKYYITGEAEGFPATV

Estrogen receptor = molecular target: T4, Estrogen receptor (Homo sapiens, UniProt P03372); experiment: Antagonist activity at human estrogen receptor alpha expressed in CHOK1 cells assessed as inhibition of beta-estradiol-induced protein interaction with steroid receptor co-activator peptide after overnight incubation by beta-galactosidase reporter gene assay; assay type: cell-based, CHO-K1
T4 sequence (P03372 whole entry): T3 sequence (whole entry)

[3] = Metabolic stability in human liver microsomes assessed as compound remaining at 1 uM after 0.5 hrs; assay type: ADME; settings: read-out: Stability

SMILES	IC50 (Glucocorticoid receptor)	bioavailability [1]	IC50 (Progesterone receptor)	Activity [2]	IC50 (Estrogen receptor)	remaining at 0.5 h, 1 µM [3]
C[C@H](c1ccc(F)cc1)N1C(=O)O[C@](Cc2ccccc2)(c2nc3cc(-c4cccnc4)ccc3[nH]2)C1=O	3.1 µM	11%	2.9 µM	inactive	7.9 µM	94%
C[C@H](c1ccc(F)cc1)N1C(=O)O[C@](Cc2ccccc2)(c2nc3cc(NS(C)(=O)=O)ccc3[nH]2)C1=O	> 20 µM	6%	4.9 µM	inactive	17 µM	93%
C[C@H](c1ccc(F)cc1)N1C(=O)O[C@](Cc2ccccc2)(c2nc3cc(-c4cc[nH]n4)ccc3[nH]2)C1=O	3 µM	27%	2.9 µM	inactive	6.3 µM	86%
C[C@H](c1ccc(F)cc1)N1C(=O)O[C@](Cc2ccccc2)(c2nc3cc(N4CCOCC4)ccc3[nH]2)C1=O	4.9 µM	44%	1.9 µM	inactive	6.1 µM	81%
C[C@H](c1ccc(F)cc1)N1C(=O)O[C@](Cc2ccccc2)(c2nc3cc(Cl)ccc3[nH]2)C1=O	3.8 µM	15%	2.4 µM	inactive	3.3 µM	55%
Cc1nocc1-c1ccc2[nH]c([C@@]3(Cc4ccccc4)OC(=O)N([C@H](C)c4ccc(F)cc4)C3=O)nc2c1	2.9 µM	54%	2.8 µM	inactive	4.9 µM	27%
C[C@H](c1ccc(F)cc1)N1C(=O)O[C@](Cc2ccccc2)(c2nc3c(NS(C)(=O)=O)cccc3[nH]2)C1=O	17 µM	15%	8.2 µM	inactive	> 20 µM	46%
C[C@H](c1ccc(F)cc1)N1C(=O)O[C@](Cc2ccccc2)(c2nc3cc(C(F)(F)F)ccc3[nH]2)C1=O	3.4 µM	36%	3.2 µM	inactive	3 µM	89%
